Laboratory results: ChEMBL document CHEMBL4043093, “2-Oxo-3, 4-dihydropyrimido[4, 5-d]pyrimidinyl derivatives as new irreversible pan fibroblast growth factor receptor (FGFR) inhibitors” (Eur J Med Chem, 2017)

Columns and labels:
[1] = target: LIM domain kinase 2 (Homo sapiens) (UniProt P53671); assay: Inhibition of wild-type human full length LIMK2 (M1 to P638 residues) expressed in Escherichia coli BL21 assessed as residual activity at 1000 nM after 30 mins by Kinomescan method relative to control
Procedure, shortened: (§1)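 Single-concentration screen at 1 µM across a 456-kinase KINOMEscan panel. The read-out is Percent Control for each kinase.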

[2] = target: Homeodomain-interacting protein kinase 1 (Homo sapiens) (UniProt Q86Z02); assay: Inhibition of wild-type human partial length HIPK1 (M146 to I555 residues) expressed in HEK293 cells assessed as residual activity at 1000 nM after 30 mins by Kinomescan method relative to control; assay type: cell-based
[3] = target: MAP kinase-activated protein kinase 5 (Homo sapiens) (UniProt Q8IW41); assay: Inhibition of wild-type human partial length MAPKAPK5 (M1 to D322 residues) expressed in HEK293 cells assessed as residual activity at 1000 nM after 30 mins by Kinomescan method relative to control; assay type: cell-based
[4] = target: Proto-oncogene tyrosine-protein kinase receptor Ret (Homo sapiens) (UniProt P07949); assay: Inhibition of wild-type human partial length RET (E713 to D1014 residues) expressed in Escherichia coli BL21 assessed as residual activity at 1000 nM after 30 mins by Kinomescan method relative to control
Sequence of Proto-oncogene tyrosine-protein kinase receptor Ret (Homo sapiens) (P07949 whole entry, the tested form may be a part): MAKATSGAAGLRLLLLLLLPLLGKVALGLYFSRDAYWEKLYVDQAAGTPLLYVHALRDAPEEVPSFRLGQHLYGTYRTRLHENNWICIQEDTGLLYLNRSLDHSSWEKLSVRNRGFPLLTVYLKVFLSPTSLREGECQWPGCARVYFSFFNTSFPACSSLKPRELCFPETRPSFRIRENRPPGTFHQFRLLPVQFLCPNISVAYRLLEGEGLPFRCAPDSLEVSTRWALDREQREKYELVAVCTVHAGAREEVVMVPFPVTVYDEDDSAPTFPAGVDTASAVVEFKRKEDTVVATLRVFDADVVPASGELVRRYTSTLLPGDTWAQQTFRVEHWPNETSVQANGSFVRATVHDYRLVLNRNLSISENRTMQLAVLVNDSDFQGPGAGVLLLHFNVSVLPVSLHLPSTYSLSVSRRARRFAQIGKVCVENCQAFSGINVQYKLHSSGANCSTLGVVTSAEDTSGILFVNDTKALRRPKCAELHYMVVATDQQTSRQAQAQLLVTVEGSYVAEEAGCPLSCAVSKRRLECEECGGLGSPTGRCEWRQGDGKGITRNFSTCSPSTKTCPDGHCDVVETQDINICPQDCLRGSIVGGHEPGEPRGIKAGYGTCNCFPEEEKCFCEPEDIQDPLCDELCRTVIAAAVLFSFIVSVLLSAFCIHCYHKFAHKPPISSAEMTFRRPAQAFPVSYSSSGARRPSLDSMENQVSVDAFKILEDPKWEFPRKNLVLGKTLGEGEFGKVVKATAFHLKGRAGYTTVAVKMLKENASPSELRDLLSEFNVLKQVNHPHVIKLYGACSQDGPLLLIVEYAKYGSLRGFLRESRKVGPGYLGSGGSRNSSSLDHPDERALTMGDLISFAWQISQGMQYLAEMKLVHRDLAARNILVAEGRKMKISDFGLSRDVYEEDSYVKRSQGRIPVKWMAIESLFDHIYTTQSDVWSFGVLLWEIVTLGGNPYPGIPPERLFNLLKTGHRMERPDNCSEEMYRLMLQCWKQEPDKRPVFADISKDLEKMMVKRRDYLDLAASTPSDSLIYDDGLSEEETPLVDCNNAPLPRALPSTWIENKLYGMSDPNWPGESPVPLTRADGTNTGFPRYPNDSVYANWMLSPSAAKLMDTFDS

[5] = target: Citron Rho-interacting kinase (Homo sapiens) (UniProt O14578); assay: Inhibition of wild-type human partial length CIT (M68 to E432 residues) expressed in Escherichia coli BL21 assessed as residual activity at 1000 nM after 30 mins by Kinomescan method relative to control
[6] = target: Mitogen-activated protein kinase kinase kinase 9 (Homo sapiens) (UniProt P80192); assay: Inhibition of wild-type human partial length MLK1 (V88 to W426 residues) expressed in Escherichia coli BL21 assessed as residual activity at 1000 nM after 30 mins by Kinomescan method relative to control
Sequence of Mitogen-activated protein kinase kinase kinase 9 (Homo sapiens) (P80192 whole entry, looked up, the tested form may be a part): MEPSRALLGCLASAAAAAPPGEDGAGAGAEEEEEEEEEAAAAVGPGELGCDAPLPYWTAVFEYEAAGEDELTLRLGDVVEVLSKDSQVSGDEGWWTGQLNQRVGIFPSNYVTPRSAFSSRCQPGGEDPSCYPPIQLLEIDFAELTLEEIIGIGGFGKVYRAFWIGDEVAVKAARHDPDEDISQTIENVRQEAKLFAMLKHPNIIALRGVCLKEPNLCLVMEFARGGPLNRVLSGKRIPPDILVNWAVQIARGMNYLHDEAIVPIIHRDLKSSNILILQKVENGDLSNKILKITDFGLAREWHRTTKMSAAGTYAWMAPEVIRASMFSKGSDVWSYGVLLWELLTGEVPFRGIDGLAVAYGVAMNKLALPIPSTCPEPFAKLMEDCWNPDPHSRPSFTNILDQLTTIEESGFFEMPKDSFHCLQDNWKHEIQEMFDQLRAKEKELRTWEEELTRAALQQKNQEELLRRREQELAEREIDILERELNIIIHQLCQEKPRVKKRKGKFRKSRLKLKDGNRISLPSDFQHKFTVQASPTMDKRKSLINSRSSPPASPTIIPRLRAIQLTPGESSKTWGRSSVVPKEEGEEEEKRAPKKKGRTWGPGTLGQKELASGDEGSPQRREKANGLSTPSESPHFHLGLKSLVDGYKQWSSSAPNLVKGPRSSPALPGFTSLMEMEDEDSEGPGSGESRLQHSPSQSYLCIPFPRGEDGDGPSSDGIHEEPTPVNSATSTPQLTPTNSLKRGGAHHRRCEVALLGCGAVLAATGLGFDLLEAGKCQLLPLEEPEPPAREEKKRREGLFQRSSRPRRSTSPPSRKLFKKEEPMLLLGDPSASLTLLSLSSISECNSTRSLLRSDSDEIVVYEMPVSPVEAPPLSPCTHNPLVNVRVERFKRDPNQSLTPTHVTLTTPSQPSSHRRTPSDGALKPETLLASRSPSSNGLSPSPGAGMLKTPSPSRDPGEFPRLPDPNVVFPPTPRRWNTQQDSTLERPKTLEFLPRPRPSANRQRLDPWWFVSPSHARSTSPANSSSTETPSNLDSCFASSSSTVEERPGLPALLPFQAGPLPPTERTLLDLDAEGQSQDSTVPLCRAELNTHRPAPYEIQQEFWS

[7] = target: Tyrosine-protein kinase HCK (Homo sapiens) (UniProt P08631); assay: Inhibition of wild-type human full length HCK (M22 to P526 residues) expressed in Escherichia coli BL21 assessed as residual activity at 1000 nM after 30 mins by Kinomescan method relative to control; procedure, shortened: as §1
[8] = target: Serine/threonine-protein kinase TNNI3K (Homo sapiens) (UniProt Q59H18); assay: Inhibition of wild-type human full length TNNI3K (M1 to S835 residues) expressed in Escherichia coli BL21 assessed as residual activity at 1000 nM after 30 mins by Kinomescan method relative to control
[9] = target: Mitotic checkpoint serine/threonine-protein kinase BUB1 (Homo sapiens) (UniProt O43683); assay: Inhibition of wild-type human partial length BUB1 (Q724 to K1085 residues) expressed in HEK293 cells assessed as residual activity at 1000 nM after 30 mins by Kinomescan method relative to control; assay type: cell-based
[10] = target: Activin receptor type-2A (Homo sapiens) (UniProt P27037); assay: Inhibition of wild-type human ACVR2A (V171 to T499 residues) expressed in Escherichia coli BL21 assessed as residual activity at 1000 nM after 30 mins by Kinomescan method relative to control
Procedure, shortened: (§2)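 Single-point screen at a fixed 1 µM, run within a 456-kinase DiscoveRx KINOMEscan panel. Each kinase's read-out is Percent Control, i.e. signal relative to a control without compound. Hits were scored by a Percent Control < 35 cut-off, and an S(35) selectivity score was calculated across the non-mutant kinases.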

[11] = target: Serine/threonine-protein kinase 17A (Homo sapiens) (UniProt Q9UEE5); assay: Inhibition of wild-type human partial length DRAK1 (R32 to E363 residues) expressed in Escherichia coli BL21 assessed as residual activity at 1000 nM after 30 mins by Kinomescan method relative to control
[12] = target: Mitogen-activated protein kinase kinase kinase kinase 4 (Homo sapiens) (UniProt O95819); assay: Inhibition of wild-type human partial length MAP4K4 (M1 to R310 residues) expressed in Escherichia coli BL21 assessed as residual activity at 1000 nM after 30 mins by Kinomescan method relative to control
[13] = target: STE20-like serine/threonine-protein kinase (Homo sapiens) (UniProt Q9H2G2); assay: Inhibition of wild-type human partial length SLK (S14 to A307 residues) expressed in Escherichia coli BL21 assessed as residual activity at 1000 nM after 30 mins by Kinomescan method relative to control
Sequence of STE20-like serine/threonine-protein kinase (Homo sapiens) (Q9H2G2 whole entry, looked up, the tested form may be a part): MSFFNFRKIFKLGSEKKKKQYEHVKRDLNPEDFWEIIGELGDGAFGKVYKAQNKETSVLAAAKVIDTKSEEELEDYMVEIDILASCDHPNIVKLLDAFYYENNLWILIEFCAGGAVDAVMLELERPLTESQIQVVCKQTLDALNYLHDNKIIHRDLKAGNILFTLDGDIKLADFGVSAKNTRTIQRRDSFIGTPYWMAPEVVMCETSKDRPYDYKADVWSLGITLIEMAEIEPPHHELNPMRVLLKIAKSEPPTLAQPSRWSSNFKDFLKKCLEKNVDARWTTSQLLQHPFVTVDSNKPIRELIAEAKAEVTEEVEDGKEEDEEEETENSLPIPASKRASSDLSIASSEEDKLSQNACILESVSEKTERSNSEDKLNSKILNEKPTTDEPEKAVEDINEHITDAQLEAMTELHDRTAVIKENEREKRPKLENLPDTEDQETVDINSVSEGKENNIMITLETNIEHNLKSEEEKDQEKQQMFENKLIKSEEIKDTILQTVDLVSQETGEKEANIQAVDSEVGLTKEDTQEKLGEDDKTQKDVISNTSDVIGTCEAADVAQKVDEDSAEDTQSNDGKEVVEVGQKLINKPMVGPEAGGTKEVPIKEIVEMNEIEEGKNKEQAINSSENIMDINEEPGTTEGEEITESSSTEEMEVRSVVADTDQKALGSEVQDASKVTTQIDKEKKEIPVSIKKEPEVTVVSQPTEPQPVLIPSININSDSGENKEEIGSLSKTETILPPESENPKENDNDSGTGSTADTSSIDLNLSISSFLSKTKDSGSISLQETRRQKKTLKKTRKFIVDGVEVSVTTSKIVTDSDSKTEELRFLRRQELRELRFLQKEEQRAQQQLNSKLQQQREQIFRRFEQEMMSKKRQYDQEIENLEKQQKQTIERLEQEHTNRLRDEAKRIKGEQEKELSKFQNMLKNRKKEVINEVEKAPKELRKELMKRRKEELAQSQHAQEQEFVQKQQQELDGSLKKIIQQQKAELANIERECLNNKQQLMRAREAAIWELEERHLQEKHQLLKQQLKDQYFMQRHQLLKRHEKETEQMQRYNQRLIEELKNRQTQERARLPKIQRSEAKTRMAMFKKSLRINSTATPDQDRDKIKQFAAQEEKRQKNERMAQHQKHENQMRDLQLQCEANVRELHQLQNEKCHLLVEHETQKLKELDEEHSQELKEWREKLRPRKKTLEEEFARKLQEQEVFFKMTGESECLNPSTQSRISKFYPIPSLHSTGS

[14] = target: Dual specificity mitogen-activated protein kinase kinase 2 (Homo sapiens) (UniProt P36507); assay: Inhibition of wild-type human full length MEK2 (M1 to V400 residues) expressed in HEK293 cells assessed as residual activity at 1000 nM after 30 mins by Kinomescan method relative to control; assay type: cell-based; procedure, shortened: as §1
[15] = target: Cyclin-dependent kinase 15 (Homo sapiens) (UniProt Q96Q40); assay: Inhibition of wild-type human full length PFTAIRE2 (M1 to W384 residues) expressed in Escherichia coli BL21 assessed as residual activity at 1000 nM after 30 mins by Kinomescan method relative to control; procedure, shortened: as §1
[16] = target: Serine/threonine-protein kinase Sgk2 (Homo sapiens) (UniProt Q9HBY8); assay: Inhibition of wild-type human partial length SGK2 (L54 to C427 residues) expressed in HEK293 cells assessed as residual activity at 1000 nM after 30 mins by Kinomescan method relative to control; assay type: cell-based
Sequence of Serine/threonine-protein kinase Sgk2 (Homo sapiens) (Q9HBY8 whole entry, the tested form may be a part): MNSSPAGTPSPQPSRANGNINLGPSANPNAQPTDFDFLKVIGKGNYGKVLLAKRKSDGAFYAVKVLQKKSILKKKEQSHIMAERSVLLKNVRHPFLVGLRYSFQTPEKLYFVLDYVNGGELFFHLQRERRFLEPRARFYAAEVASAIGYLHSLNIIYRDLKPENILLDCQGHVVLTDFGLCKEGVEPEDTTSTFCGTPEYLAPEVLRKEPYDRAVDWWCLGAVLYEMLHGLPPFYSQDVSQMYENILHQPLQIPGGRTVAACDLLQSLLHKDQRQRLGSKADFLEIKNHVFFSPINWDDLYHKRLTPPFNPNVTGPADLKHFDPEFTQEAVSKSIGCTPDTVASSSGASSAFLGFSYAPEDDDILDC

[17] = target: Serine/threonine-protein kinase haspin (Homo sapiens) (UniProt Q8TF76); assay: Inhibition of wild-type human partial length HASPIN (I452 to K798 residues) expressed in HEK293 cells assessed as residual activity at 1000 nM after 30 mins by Kinomescan method relative to control; assay type: cell-based
[18] = target: Activin receptor type-1B (Homo sapiens) (UniProt P36896); assay: Inhibition of wild-type human ACVR1B (S187 to I505 residues) expressed in Escherichia coli BL21 assessed as residual activity at 1000 nM after 30 mins by Kinomescan method relative to control; procedure, shortened: as §2
Sequence of Activin receptor type-1B (Homo sapiens) (P36896 whole entry, the tested form may be a part): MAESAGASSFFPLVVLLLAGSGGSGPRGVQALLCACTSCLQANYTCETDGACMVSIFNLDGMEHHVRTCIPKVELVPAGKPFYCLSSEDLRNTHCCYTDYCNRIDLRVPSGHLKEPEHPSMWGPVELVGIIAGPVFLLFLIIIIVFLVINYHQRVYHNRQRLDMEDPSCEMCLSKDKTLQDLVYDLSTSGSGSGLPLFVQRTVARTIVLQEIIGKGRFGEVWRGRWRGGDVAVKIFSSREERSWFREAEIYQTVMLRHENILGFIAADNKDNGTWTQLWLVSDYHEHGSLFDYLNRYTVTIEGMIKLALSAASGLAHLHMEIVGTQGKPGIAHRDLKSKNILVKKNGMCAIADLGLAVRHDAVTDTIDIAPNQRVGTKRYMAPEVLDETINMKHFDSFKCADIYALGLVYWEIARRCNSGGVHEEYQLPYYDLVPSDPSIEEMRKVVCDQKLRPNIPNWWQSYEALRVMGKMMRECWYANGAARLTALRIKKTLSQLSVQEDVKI

[19] = target: Serine/threonine-protein kinase 36 (Homo sapiens) (UniProt Q9NRP7); assay: Inhibition of wild-type human partial length STK36 (M1 to T271 residues) expressed in Escherichia coli BL21 assessed as residual activity at 1000 nM after 30 mins by Kinomescan method relative to control
[20] = target: Dual specificity testis-specific protein kinase 1 (Homo sapiens) (UniProt Q15569); assay: Inhibition of wild-type human full length TESK1 (R37 to S626 residues) expressed in Escherichia coli BL21 assessed as residual activity at 1000 nM after 30 mins by Kinomescan method relative to control
Sequence of Dual specificity testis-specific protein kinase 1 (Homo sapiens) (Q15569 whole entry, looked up, the tested form may be a part): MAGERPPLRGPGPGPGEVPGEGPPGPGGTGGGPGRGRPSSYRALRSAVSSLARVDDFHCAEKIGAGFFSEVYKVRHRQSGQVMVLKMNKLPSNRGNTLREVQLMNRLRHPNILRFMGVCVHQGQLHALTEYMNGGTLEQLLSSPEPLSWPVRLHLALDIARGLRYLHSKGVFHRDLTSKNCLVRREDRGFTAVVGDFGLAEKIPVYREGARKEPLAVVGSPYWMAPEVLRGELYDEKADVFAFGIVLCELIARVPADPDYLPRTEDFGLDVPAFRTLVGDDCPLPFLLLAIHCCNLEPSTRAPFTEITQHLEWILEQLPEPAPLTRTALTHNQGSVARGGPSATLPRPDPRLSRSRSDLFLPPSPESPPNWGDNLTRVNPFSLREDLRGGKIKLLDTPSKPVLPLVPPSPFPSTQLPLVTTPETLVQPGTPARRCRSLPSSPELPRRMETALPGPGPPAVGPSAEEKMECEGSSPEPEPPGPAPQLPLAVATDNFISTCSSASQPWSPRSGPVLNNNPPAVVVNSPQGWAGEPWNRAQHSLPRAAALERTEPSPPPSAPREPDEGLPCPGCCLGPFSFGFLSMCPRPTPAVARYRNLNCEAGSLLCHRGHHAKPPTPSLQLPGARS

[21] = tested on: Receptor-type tyrosine-protein kinase FLT3 (Homo sapiens), P36888 [D835H]; assay: Inhibition of human partial length FLT3 D835H mutant (V592 to Y969 residues) expressed in Escherichia coli BL21 assessed as residual activity at 1000 nM after 30 mins by Kinomescan method relative to control
Procedure, shortened: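 KINOMEscan binding panel of 456 kinases, with the test compound at a single concentration of 1 µM. Read-out is Percent Control.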

COc1cc(OC)c(Cl)c(N2Cc3cnc(Nc4ccc(F)cc4)nc3N(C3CCN(C(=O)/C=C/CN(C)C)CC3)C2=O)c1Cl
Activity [1]: 100%
Activity [2]: 100%
Activity [3]: 100%
Activity [4]: 8.1%
Activity [5]: 99%
Activity [6]: 97%
Activity [7]: 10%
Activity [8]: 100%
Activity [9]: 100%
Activity [10]: 99%
Activity [11]: 96%
Activity [12]: 100%
Activity [13]: 100%
Activity [14]: 89%
Activity [15]: 100%
Activity [16]: 100%
Activity [17]: 61%
Activity [18]: 100%
Activity [19]: 100%
Activity [20]: 82%
Activity [21]: 100%
